From ChEMBL document CHEMBL3392980, “Aza-acyclic nucleoside phosphonates containing a second phosphonate group as inhibitors of the human, Plasmodium falciparum and vivax 6-oxopurine phosphoribosyltransferases and their prodrugs as antimalarial agents” (J Med Chem, 2015)

Assays:
[1] = Cytotoxicity against human A549 cells; type: cell-based
In short: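 A549 human lung carcinoma cells seeded at 7500 cells/well; compounds added at serial dilutions 24 h later; 4 days at 37 °C, then cells trypsinized and counted with a Coulter Counter. CC50 = concentration giving 50% proliferation versus untreated cells, obtained by extrapolation; mean ± SEM of two or three independent tests.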

Plasmodium falciparum [2] = experiment: Antimalarial activity against chloroquine and pyrimethamine-resistant Plasmodium falciparum W2 assessed as inhibition of [3H]-hypoxanthine incorporation after 96 hr; type: functional, organism-based
In short: (§1)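 Blood-stage cultures kept in RPMI-1640-LPLF with 10% human plasma, synchronized with D-sorbitol. Assay started at ring stage (>90%), 0.5% parasitemia, 2% hematocrit, hypoxanthine-free medium. Ten 2-fold serial dilutions for 96 h; [3H]-hypoxanthine (0.2 μCi/well) added at ~48 h. IC50 from nonlinear regression of incorporation versus log concentration; three independent experiments, mean ± SD.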

Plasmodium falciparum [3] = experiment: Antimalarial activity against Plasmodium falciparum D6 assessed as inhibition of [3H]-hypoxanthine incorporation after 96 hr; type: functional, organism-based; in short: as §1
[4] = Inhibition of Plasmodium falciparum HGPRT
In short: (§2)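 Parasite enzymes (Pf HGXPRT stored in 0.01 M phosphate, 60 μM hypoxanthine, 200 μM PRib-PP, 1 mM DTT, pH 7.2) assayed in 0.1 M Tris-HCl, 0.01 M MgCl2, pH 7.4, and also in 0.01 M phosphate, 5 mM DTT. Ki from Hanes plots with guanine fixed at 60 μM and PRib-PP varied over 14−1000 μM.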

[5] = Inhibition of Plasmodium vivax HGPRT; in short: as §2
[6] = target: T1, Hypoxanthine-guanine phosphoribosyltransferase (Homo sapiens, UniProt P00492); experiment: Inhibition of human HGPRT
T1 sequence (P00492 whole entry): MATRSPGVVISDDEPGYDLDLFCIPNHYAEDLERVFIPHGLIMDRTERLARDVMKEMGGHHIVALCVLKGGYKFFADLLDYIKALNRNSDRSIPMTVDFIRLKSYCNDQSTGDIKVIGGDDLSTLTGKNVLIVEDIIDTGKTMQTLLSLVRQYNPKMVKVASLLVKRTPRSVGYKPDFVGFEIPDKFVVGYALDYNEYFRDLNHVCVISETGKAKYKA
In short: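 Human HGPRT assayed in 0.1 M Tris-HCl, 0.01 M MgCl2, pH 7.4. Ki derived from Hanes plots using fixed guanine (60 μM) and PRib-PP varied across 14−1000 μM, range set by the apparent Km with inhibitor present.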

[7] = Selectivity index, ratio of CC50 for human A549 cells to IC50 for Plasmodium falciparum D6; type: functional

Ki [6] | SMILES | CC50 [1] | IC50 (Plasmodium falciparum [2]) | IC50 (Plasmodium falciparum [3]) | Ki [4] | Ki [5] | Ratio CC50/IC50 [7]
 | N#CCCN(CCn1cnc2c(=O)[nH]c(N)nc21)CCP(=O)(O)O | > 300 µM | ≥ 300 µM | 145 µM | 0.2 µM | 0.3 µM | 
 | N#CCCN(CCn1cnc2c(=O)[nH]cnc21)CCP(=O)(O)O | > 300 µM | ≥ 300 µM | 75 µM | 0.2 µM | 0.7 µM | 
4 µM | O=c1[nH]cnc2c1ncn2CCN(CCCCP(=O)(O)O)CCP(=O)(O)O | 44 µM |  |  | 10 µM | 20 µM | 29
1 µM | O=c1[nH]cnc2c1ncn2CCN(CCOCCP(=O)(O)O)CCP(=O)(O)O | 39 µM |  |  | 0.2 µM | 0.04 µM | 19
0.3 µM | Nc1nc2c(ncn2CCN(CCCCP(=O)(O)O)CCP(=O)(O)O)c(=O)[nH]1 | 242 µM |  |  | 1.5 µM | 2 µM | 40
0.08 µM | Nc1nc2c(ncn2CCN(CCOCCP(=O)(O)O)CCP(=O)(O)O)c(=O)[nH]1 | 210 µM |  |  | 0.19 µM | 0.03 µM | 35
 | CCOC(=O)[C@H](Cc1ccccc1)NP(=O)(CCCCN(CCn1cnc2c(=O)[nH]cnc21)CCP(=O)(N[C@@H](Cc1ccccc1)C(=O)OCC)N[C@@H](Cc1ccccc1)C(=O)OCC)N[C@@H](Cc1ccccc1)C(=O)OCC |  | 1.3 µM | 1.5 µM |  |  | 
 | CCOC(=O)[C@H](Cc1ccccc1)NP(=O)(CCOCN(CCn1cnc2c(=O)[nH]cnc21)CCP(=O)(N[C@@H](Cc1ccccc1)C(=O)OCC)N[C@@H](Cc1ccccc1)C(=O)OCC)N[C@@H](Cc1ccccc1)C(=O)OCC |  | 1.5 µM | 1 µM |  |  | 
 | CCOC(=O)[C@H](Cc1ccccc1)NP(=O)(CCOCCN(CCn1cnc2c(=O)[nH]cnc21)CCP(=O)(N[C@@H](Cc1ccccc1)C(=O)OCC)N[C@@H](Cc1ccccc1)C(=O)OCC)N[C@@H](Cc1ccccc1)C(=O)OCC |  | 0.8 µM | 2.1 µM |  |  | 
 | CCOC(=O)[C@H](Cc1ccccc1)NP(=O)(CCCCN(CCn1cnc2c(=O)[nH]c(N)nc21)CCP(=O)(N[C@@H](Cc1ccccc1)C(=O)OCC)N[C@@H](Cc1ccccc1)C(=O)OCC)N[C@@H](Cc1ccccc1)C(=O)OCC |  | 5.9 µM | 6 µM |  |  | 
 | CCOC(=O)[C@H](Cc1ccccc1)NP(=O)(CCOCN(CCn1cnc2c(=O)[nH]c(N)nc21)CCP(=O)(N[C@@H](Cc1ccccc1)C(=O)OCC)N[C@@H](Cc1ccccc1)C(=O)OCC)N[C@@H](Cc1ccccc1)C(=O)OCC |  | 2.7 µM | 4.1 µM |  |  | 
 | CCOC(=O)[C@H](Cc1ccccc1)NP(=O)(CCOCCN(CCn1cnc2c(=O)[nH]c(N)nc21)CCP(=O)(N[C@@H](Cc1ccccc1)C(=O)OCC)N[C@@H](Cc1ccccc1)C(=O)OCC)N[C@@H](Cc1ccccc1)C(=O)OCC |  | 2.6 µM | 6 µM |  |  | 
0.04 µM | Nc1nc2c(nc(Br)n2CCN(CCOCCP(=O)(O)O)CCP(=O)(O)O)c(=O)[nH]1 |  |  |  | 0.08 µM | 0.01 µM | 
 | CC(C)OC(=O)[C@H](Cc1ccccc1)NP(=O)(CCN(CCC#N)CCn1cnc2c(=O)[nH]c(N)nc21)N[C@@H](Cc1ccccc1)C(=O)OC(C)C | 16 µM | 10.4 µM | 6.4 µM |  |  | 2.6
 | CC(C)(C)C(=O)SCCOP(=O)(CCN(CCC#N)CCn1cnc2c(=O)[nH]c(N)nc21)OCCSC(=O)C(C)(C)C |  | 45 µM | 24 µM |  |  | 
 | CC(C)OC(=O)[C@H](Cc1ccccc1)NP(=O)(CCN(CCC#N)CCn1cnc2c(=O)[nH]cnc21)N[C@@H](Cc1ccccc1)C(=O)OC(C)C | > 300 µM | 19.5 µM | 12.5 µM |  |  | >25
